Assay results collected from several papers.
Compare with care: the assays were run in different laboratories. pIC50: −log10 of the molar value.
Cell line: HepG2
Observed: cell growth or viability

CC(=O)Nc1cccc(-n2c(=O)n(C3CC3)c(=O)c3c(Nc4ccc(I)cc4F)n(C)c(=O)c(C)c32)c1 gave a viability of 42.6% (resazurin; 25 nM; 72 h).
CCOC(=O)c1ccc(-n2c(N)c(C#N)c(CC#N)c(C#N)c2=O)cc1 gave a viability of 35.1% (MTT; 50 µM; 24 h).
With Clc1ccc(-c2nc3ccccc3[nH]2)cc1 the pIC50 was 4.29 (MTT; 48 h).
COc1ccc(NC(=O)c2c(Nc3ccccc3)sc(C(=O)NN=Cc3ccccc3)c2NC(C)=O)cc1 has a viability of 99.3% (SRB; 1 nM; 48 h).
With c1ccc2c(-c3nc4ccccc4[nH]3)c3ccccc3cc2c1 the pIC50 was 5.01 (MTT; 48 h).
The viability of COc1ccc(NC(=O)c2c(Nc3ccccc3)sc(C#N)c2NC(=O)CNc2ccc(Br)cc2)cc1 is reported as 39.7% (SRB; 100 µM; 48 h).
With COc1ccc(-c2nc3ccccc3[nH]2)cc1OC the pIC50 was 4.36 (MTT; 48 h).
The viability of COc1ccc(NC(=O)c2c(Nc3ccccc3)sc(C(=O)NN=Cc3ccc(OC)c(O)c3)c2NC(C)=O)cc1 is reported as 100% (SRB; 1 nM; 48 h).
The viability of CCOC(=O)c1ccc(-n2c(-c3ccc(C)cc3)cc(-c3ccc(O)cc3)c(C#N)c2=O)cc1 is reported as 50.4% (MTT; 12.5 µM; 24 h).
